Data as given in ChEMBL document CHEMBL5550111, “Design, synthesis and biological evaluation of aryloxy thiophosphoramidate triesters of anticancer nucleoside analogues” (Bioorg Med Chem, 2024).

Experiments:
[1] = test system: RT112/84; test: Cytotoxicity against human RT112/84 cells assessed as maximum inhibition of cell viability upto 198 uM incubated for 72 hrs by MTS assay relative to control; assay type: functional; settings: up to 198 µM
How it was run: (§1)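 Cells seeded at 0.5 to 100 × 10^3 per well the day before drug addition, then exposed to compound for 72 h. MTS added afterwards, with a further 4 h at 37 °C, and absorbance read. Tested in duplicate at 9 serial 3.16-fold dilutions, top concentration 198 μM. MI% is the maximum inhibition of viability across the tested range.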

[2] = test system: RT112/84; test: Cytotoxicity against human RT112/84 cells assessed as inhibition of cell viability incubated for 72 hrs by MTS assay; assay type: functional, cell-based; settings: RT112/84, 72 h
How it was run: (§2)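 Cells seeded at 0.5 to 100 × 10^3 per well the day before treatment, then exposed for 72 h to 9 serial concentrations (3.16-fold dilutions, top 198 μM), in duplicate. MTS added for a final 4 h at 37 °C and absorbance read. IC50 is the concentration giving 50% loss of viability. MI% is the maximum inhibition over the tested range.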

[3] = test system: NCI-H1975; test: Cytotoxicity against human NCI-H1975 cells assessed as maximum inhibition of cell viability upto 198 uM incubated for 72 hrs by MTS assay relative to control; assay type: functional; settings: up to 198 µM; how it was run: as §1
[4] = test system: OVCAR-3; test: Cytotoxicity against human OVCAR-3 cells assessed as inhibition of cell viability incubated for 72 hrs by MTS assay; assay type: functional, cell-based; settings: OVCAR-3, 72 h; how it was run: as §2
[5] = test system: SK-MES-1; test: Cytotoxicity against human SK-MES-1 cells assessed as maximum inhibition of cell viability upto 198 uM incubated for 72 hrs by MTS assay relative to control; assay type: functional; settings: up to 198 µM; how it was run: as §1
[6] = test system: MIA PaCa-2; test: Cytotoxicity against human MIA PaCa-2 cells assessed as inhibition of cell viability incubated for 72 hrs by MTS assay; assay type: functional, cell-based; settings: MIA PaCa-2, 72 h; how it was run: as §2
[7] = test system: RPMI-8226; test: Cytotoxicity against human RPMI-8226 cells assessed as inhibition of cell viability incubated for 72 hrs by MTS assay; assay type: functional, cell-based; settings: RPMI-8226, 72 h; how it was run: as §2
[8] = test system: HepG2; test: Cytotoxicity against human HepG2 cells assessed as maximum inhibition of cell viability upto 198 uM incubated for 72 hrs by MTS assay relative to control; assay type: functional; settings: up to 198 µM; how it was run: as §1
[9] = test system: HT-29; test: Cytotoxicity against human HT-29 cells assessed as inhibition of cell viability incubated for 72 hrs by MTS assay; assay type: functional, cell-based; settings: HT-29, 72 h; how it was run: as §2
[10] = test system: RPMI-8226; test: Cytotoxicity against human RPMI-8226 cells assessed as maximum inhibition of cell viability upto 198 uM incubated for 72 hrs by MTS assay relative to control; assay type: functional; settings: up to 198 µM; how it was run: as §1
[11] = test system: SK-MES-1; test: Cytotoxicity against human SK-MES-1 cells assessed as inhibition of cell viability incubated for 72 hrs by MTS assay; assay type: functional, cell-based; settings: SK-MES-1, 72 h; how it was run: as §2
[12] = test system: OVCAR-3; test: Cytotoxicity against human OVCAR-3 cells assessed as maximum inhibition of cell viability upto 198 uM incubated for 72 hrs by MTS assay relative to control; assay type: functional; settings: up to 198 µM; how it was run: as §1
[13] = test system: MIA PaCa-2; test: Cytotoxicity against human MIA PaCa-2 cells assessed as maximum inhibition of cell viability upto 198 uM incubated for 72 hrs by MTS assay relative to control; assay type: functional; settings: up to 198 µM; how it was run: as §1
[14] = test system: COLO 205; test: Cytotoxicity against human COLO 205 cells assessed as inhibition of cell viability incubated for 72 hrs by MTS assay; assay type: functional, cell-based; settings: COLO 205, 72 h; how it was run: as §2
[15] = test system: HepG2; test: Cytotoxicity against human HepG2 cells assessed as inhibition of cell viability incubated for 72 hrs by MTS assay; assay type: functional, cell-based; settings: HepG2, 72 h; how it was run: as §2
[16] = test system: HT-29; test: Cytotoxicity against human HT-29 cells assessed as maximum inhibition of cell viability upto 198 uM incubated for 72 hrs by MTS assay relative to control; assay type: functional; settings: up to 198 µM; how it was run: as §1
[17] = test system: COLO 205; test: Cytotoxicity against human COLO 205 cells assessed as maximum inhibition of cell viability upto 198 uM incubated for 72 hrs by MTS assay relative to control; assay type: functional; settings: up to 198 µM; how it was run: as §1

## Nc1nc(=O)n([C@H]2C[C@H](O)[C@@H](CO)O2)cc1F
[1]
  Imax: 67%
[2]
  IC50: 90 nM
[3]
  Imax: 91%
[4]
  IC50: 740 nM
[5]
  Imax: 67%
[6]
  IC50: 300 nM
[7]
  IC50: 11.8 µM
[8]
  Imax: 67%
[9]
  IC50: 130 nM
[10]
  Imax: 100%
[11]
  IC50: 90 nM
[12]
  Imax: 58%
[13]
  Imax: 85%
[14]
  IC50: 20 nM
[15]
  IC50: 53.9 µM
[16]
  Imax: 83%
[17]
  Imax: 88%
